Data as given in ChEMBL document CHEMBL3259540, “Design, synthesis and molecular docking studies of novel N-benzenesulfonyl-1,2,3,4-tetrahydroisoquinoline-based triazoles with potential anticancer activity” (Eur J Med Chem, 2014).

Experiments:
[1] = Cytotoxicity against human MOLT3 cells after 48 hrs by XTT assay; settings: MOLT-3, 48 h
HepG2 [2] = test: Cytotoxicity against human HepG2 cells after 48 hrs by MTT assay; assay type: functional, cell-based; settings: HepG2, 48 h
How it was run: (§1)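 Adherent cells seeded at 10,000–20,000 per well and held 24 h at 37 °C in 5% CO2. Serial dilutions of compound were then added, with etoposide and/or doxorubicin as positive controls and DMSO as negative control. After 48 h of continuous exposure, survival was read by MTT. IC50 was the concentration giving 50% growth inhibition relative to the DMSO control.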

A549 = test: Cytotoxicity against human A549 cells after 48 hrs by MTT assay; assay type: functional, cell-based; settings: A549, 48 h
How it was run: as §1

Vero = test: Cytotoxicity against african green monkey Vero cells after 4 days by GFP detection method; assay type: cell-based; settings: Chlorocebus sabaeus, 96 h
How it was run: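 Cells at 3.3 × 10^4 cells/mL were added to compounds prediluted in 0.5% DMSO. Plates were incubated 4 days at 37 °C in 5% CO2, and GFP fluorescence was read from the plate bottom.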

[3] = Cytotoxicity against human HuCCa1 cells after 48 hrs by MTT assay; assay type: functional, cell-based; settings: HuCC-A1, 48 h
How it was run: as §1

HepG2 [4] = test: Ratio of etoposide IC50 to compound IC50 for human HepG2 cells after 48 hrs by MTT assay; assay type: functional
HepG2 [5] = test: Ratio of doxorubicin IC50 to compound IC50 for human HepG2 cells after 48 hrs by MTT assay; assay type: functional

Compound | IC50 [1] | IC50 (HepG2 [2]) | IC50 (A549) | IC50 (Vero) | IC50 [3] | Ratio IC50 (HepG2 [4]) | Ratio IC50 (HepG2 [5])
COc1cc2c(cc1OC)CN(S(=O)(=O)c1ccc(-n3cc(CO)nn3)cc1)CC2 | > 50 µg/mL | 31.8 µM | 41 µM | > 50 µg/mL | 72 µM | – | –
Cc1c2ccncc2c(C)c2c1[nH]c1ccccc12 [ELLIPTECINE] | – | – | – | 1.94 µM | – | – | –
COC(=O)c1ccccc1OCc1cn(-c2ccc(S(=O)(=O)N3CCc4ccccc4C3)cc2)nn1 | 18.6 µM | 12.4 µM | 0.57 µM | 4.98 µM | 0.63 µM | – | –
COc1cc([C@@H]2c3cc4c(cc3[C@@H](O[C@@H]3O[C@@H]5CO[C@@H](C)O[C@H]5[C@H](O)[C@H]3O)[C@H]3COC(=O)[C@H]23)OCO4)cc(OC)c1O [ETOPOSIDE] | 0.051 µM | – | – | – | – | – | –
COc1cc2c(cc1OC)CN(S(=O)(=O)c1ccc(-n3cc(COc4ccc(C)cc4)nn3)cc1)CC2 | > 50 µg/mL | 0.56 µM | > 50 µg/mL | > 50 µg/mL | > 50 µg/mL | 53.9 | 1.4
COc1cc2c(cc1OC)CN(S(=O)(=O)c1ccc(-n3cc(COc4ccccc4C)nn3)cc1)CC2 | > 50 µg/mL | 1.48 µM | 27.2 µM | > 50 µg/mL | 39.7 µM | – | –
O=c1cc(OCc2cn(-c3ccc(S(=O)(=O)N4CCc5ccccc5C4)cc3)nn2)c2ccccc2o1 | 80.8 µM | > 50 µg/mL | 25.3 µM | 28.6 µM | 24.8 µM | – | –
COc1cc2c(cc1OC)CN(S(=O)(=O)c1ccc(-n3cc(COc4ccc(C=O)cc4)nn3)cc1)CC2 | 34.1 µM | 12.5 µM | 31.8 µM | > 50 µg/mL | 31.1 µM | – | –
O=S(=O)(c1ccc(-n2cc(CO)nn2)cc1)N1CCc2ccccc2C1 | > 50 µg/mL | > 50 µg/mL | > 50 µg/mL | > 50 µg/mL | 51.4 µM | – | –
COc1cc2c(cc1OC)CN(S(=O)(=O)c1ccc(-n3cc(COc4ccc([N+](=O)[O-])cc4)nn3)cc1)CC2 | > 50 µg/mL | > 50 µg/mL | > 50 µg/mL | > 50 µg/mL | > 50 µg/mL | – | –
Cc1ccccc1OCc1cn(-c2ccc(S(=O)(=O)N3CCc4ccccc4C3)cc2)nn1 | > 50 µg/mL | > 50 µg/mL | 66.3 µM | > 50 µg/mL | > 50 µg/mL | – | –
CC(=O)c1ccccc1OCc1cn(-c2ccc(S(=O)(=O)N3CCc4ccccc4C3)cc2)nn1 | 21.9 µM | 19.1 µM | 14.9 µM | > 50 µg/mL | 30.2 µM | – | –
Cc1ccc(OCc2cn(-c3ccc(S(=O)(=O)N4CCc5ccccc5C4)cc3)nn2)cc1 | > 50 µg/mL | > 50 µg/mL | > 50 µg/mL | > 50 µg/mL | > 50 µg/mL | – | –
COc1cc2c(cc1OC)CN(S(=O)(=O)c1ccc(-n3cc(COc4ccccc4)nn3)cc1)CC2 | > 50 µg/mL | 2.57 µM | > 50 µg/mL | > 50 µg/mL | > 50 µg/mL | – | –
O=Cc1ccc(OCc2cn(-c3ccc(S(=O)(=O)N4CCc5ccccc5C4)cc3)nn2)cc1 | > 50 µg/mL | 5.27 µM | 59.1 µM | > 50 µg/mL | > 50 µg/mL | – | –
O=S(=O)(c1ccc(-n2cc(COc3ccccc3)nn2)cc1)N1CCc2ccccc2C1 | > 50 µg/mL | 6.5 µM | > 50 µg/mL | > 50 µg/mL | > 50 µg/mL | – | –
COc1cc2c(cc1OC)CN(S(=O)(=O)c1ccc(-n3cc(COc4ccc(C=O)cc4OC)nn3)cc1)CC2 | 5.5 µM | > 50 µg/mL | > 50 µg/mL | > 50 µg/mL | 40 µM | – | –
COc1cccc2c1C(=O)c1c(O)c3c(c(O)c1C2=O)C[C@@](O)(C(=O)CO)C[C@@H]3O[C@H]1C[C@H](N)[C@H](O)[C@H](C)O1 [DOXORUBICIN] | – | – | – | – | 0.83 µM | – | –
COc1cc2c(cc1OC)CN(S(=O)(=O)c1ccc(-n3cc(COc4ccc5ccccc5c4)nn3)cc1)CC2 | 36.4 µM | 1.26 µM | > 50 µg/mL | > 50 µg/mL | > 50 µg/mL | – | –
O=S(=O)(c1ccc(-n2cc(COc3ccc4ccccc4c3)nn2)cc1)N1CCc2ccccc2C1 | > 50 µg/mL | 60.5 µM | > 50 µg/mL | > 50 µg/mL | > 50 µg/mL | – | –
COC(=O)c1ccccc1OCc1cn(-c2ccc(S(=O)(=O)N3CCc4cc(OC)c(OC)cc4C3)cc2)nn1 | 11.7 µM | 3.37 µM | 8.43 µM | 2.82 µM | 4.79 µM | – | –
COc1cc2c(cc1OC)CN(S(=O)(=O)c1ccc(-n3cc(COc4cc(C=O)ccc4OC)nn3)cc1)CC2 | 5.82 µM | 41.4 µM | 31.9 µM | > 50 µg/mL | 76.2 µM | – | –
COc1cc2c(cc1OC)CN(S(=O)(=O)c1ccc(-n3cc(COc4ccccc4C(C)=O)nn3)cc1)CC2 | > 50 µg/mL | > 50 µg/mL | > 50 µg/mL | 37.2 µM | > 50 µg/mL | – | –
